# Data reported in ChEMBL document CHEMBL1123408, “Influence of alkyl-chain fluorination on the action of mammary tumor inhibiting 2,3-bis(hydroxyphenyl)butanes and 2,3-bis(hydroxyphenyl)but-2-enes” (1986).
# Where “and” joins values, the source holds several entries; their conditions need not be identical. Equal values may be shown once.
# Assays:
# Rattus norvegicus [1] = test: Percent change in total tumor area in DMBA-Induced Hormone-Dependent Mammary Carcinoma rats at 18 mg/kg dose; assay type: functional
# Rattus norvegicus [2] = test: Percent progression in DMBA-Induced Hormone-Dependent Mammary Carcinoma in rats at 72 mg/kg dose; assay type: functional
# [3] = biological target: T1, Estrogen receptor (Mus musculus) (UniProt O08537+P19785); test: (§1) Uterotrophic effect in mice at 10 ug dose; assay type: functional, tissue-based; set-up: unit not given here; conditions: Uterus
# T1 sequence (O08537 whole entry, looked up): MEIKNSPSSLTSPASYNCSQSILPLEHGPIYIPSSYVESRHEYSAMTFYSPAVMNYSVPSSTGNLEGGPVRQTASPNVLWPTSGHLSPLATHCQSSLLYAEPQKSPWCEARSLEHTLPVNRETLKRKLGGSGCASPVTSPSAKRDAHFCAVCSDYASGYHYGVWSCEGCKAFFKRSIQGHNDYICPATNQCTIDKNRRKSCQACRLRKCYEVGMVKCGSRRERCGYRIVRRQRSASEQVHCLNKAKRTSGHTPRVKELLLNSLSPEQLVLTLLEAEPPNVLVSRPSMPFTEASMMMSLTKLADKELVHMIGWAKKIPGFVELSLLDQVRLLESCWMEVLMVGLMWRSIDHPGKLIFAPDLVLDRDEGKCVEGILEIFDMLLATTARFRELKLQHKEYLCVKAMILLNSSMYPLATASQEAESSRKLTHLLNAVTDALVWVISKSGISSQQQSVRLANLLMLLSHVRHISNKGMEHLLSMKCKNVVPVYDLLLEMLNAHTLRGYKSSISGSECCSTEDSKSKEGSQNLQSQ
# T1 sequence (P19785 whole entry, looked up): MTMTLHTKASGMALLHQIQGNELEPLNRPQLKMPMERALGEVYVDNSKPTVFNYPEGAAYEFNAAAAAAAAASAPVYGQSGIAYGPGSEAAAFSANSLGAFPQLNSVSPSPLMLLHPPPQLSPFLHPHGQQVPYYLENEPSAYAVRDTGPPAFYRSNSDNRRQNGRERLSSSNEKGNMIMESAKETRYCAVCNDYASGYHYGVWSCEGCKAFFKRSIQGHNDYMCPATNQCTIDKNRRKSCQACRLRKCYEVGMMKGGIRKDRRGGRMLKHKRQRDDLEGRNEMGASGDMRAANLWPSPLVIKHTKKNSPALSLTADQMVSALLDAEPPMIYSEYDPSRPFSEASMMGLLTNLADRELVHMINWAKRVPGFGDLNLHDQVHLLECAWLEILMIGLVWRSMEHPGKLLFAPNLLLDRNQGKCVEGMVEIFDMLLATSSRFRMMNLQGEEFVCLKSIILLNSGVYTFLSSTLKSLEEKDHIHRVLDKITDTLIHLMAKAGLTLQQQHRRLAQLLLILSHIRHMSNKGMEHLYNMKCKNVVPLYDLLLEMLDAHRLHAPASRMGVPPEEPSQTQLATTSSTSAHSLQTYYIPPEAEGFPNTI
# Method in brief: (§2)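 Immature female NMRI mice, 20 days old, 10 per group, given daily sc injections of 0.1 mL olive oil solution for 3 days. Uteri removed 24 h after the last dose, fixed in Bouin's solution, washed, dried and weighed. Antiestrogenic testing measured inhibition of estrone-stimulated uterine growth.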
# Rattus norvegicus [4] = test: Percent unchanged tumors in DMBA-Induced Hormone-Dependent Mammary Carcinoma in rats at 36 mg/kg dose; assay type: functional
# [5] = biological target: T1, Estrogen receptor (Mus musculus); test: (§3) Uterotrophic effect in mice at 100 ug dose; assay type: functional, tissue-based; set-up: unit not given here; conditions: Uterus; method in brief: as §2
# Mus musculus [6] = species: Mus musculus; test: Relative average tumor wet weight in treated compared to untreated mice at 13.84 mg dose; assay type: functional
# Method in brief: (§4)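 MXT mammary tumor pieces of 1-2 mm³ from syngeneic donors were implanted sc by trocar into female BD2F₁ mice aged 8-10 weeks (20.0 ± 1.7 g), groups of 10. From the next day, compound in olive oil was given sc three times weekly for 6 weeks. Tumor wet weight was measured at the end and expressed as % T/C.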
# Mus musculus [7] = species: Mus musculus; test: Relative average tumor wet weight in treated compared to untreated mice at 2.77 mg dose; assay type: functional
# Method in brief: (§5)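 Syngeneic female BD2F1 mice (8–10 weeks) received sc trocar implants of 1–2-mm³ MXT tumor pieces, 10 per group. Treatment began the next day: sc doses in olive oil (solution or suspension), three times weekly for 6 weeks. Tamoxifen-treated control group included. Tumor wet weight measured at sacrifice; expressed as % T/C versus untreated controls.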
# [8] = biological target: T1, Estrogen receptor (Mus musculus); test: Uterotrophic effect in mice at 500 ug dose; assay type: functional, tissue-based; set-up: unit not given here; conditions: Uterus; method in brief: as §2
# [9] = biological target: T1, Estrogen receptor (Mus musculus); test: Uterotrophic effect in mice at 5000 ug dose; assay type: functional, tissue-based; conditions: Uterus, in the assay text read “50 ug” for “5000 ug”; method in brief: as §2
# [10] = biological target: T1, Estrogen receptor (Mus musculus); test: Uterotrophic effect in BD2F mice bearing transplantable hormone dependent MXT at 2.76 mg dose; assay type: functional, tissue-based; conditions: Uterus
# Method in brief: (§6)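 MXT-bearing female BD2F1 mice (10 per group) dosed sc in olive oil three times weekly for 6 weeks from the day after tumor transplantation. Uteri excised at sacrifice and dry weight determined; values given as mean ± SD.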
# Rattus norvegicus [11] = test: Final tumor number in DMBA-Induced Hormone-Dependent Mammary Carcinoma in rats at 18 mg/kg dose; assay type: functional
# Rattus norvegicus [12] = test: Percent progression in DMBA-Induced Hormone-Dependent Mammary Carcinoma in rats at 36 mg/kg dose; assay type: functional
# Rattus norvegicus [13] = test: Percent change in body weight in DMBA-Induced Hormone-Dependent Mammary Carcinoma rats at 18 mg/kg dose; assay type: functional
# Rattus norvegicus [14] = test: Percent change in body weight in DMBA-Induced Hormone-Dependent Mammary Carcinoma rats at 36 mg/kg dose; assay type: functional
# [15] = biological target: T1, Estrogen receptor (Mus musculus); test: (§7) Uterotrophic effect in mice at 0 ug dose; assay type: functional, tissue-based; set-up: unit not given here; conditions: Uterus; method in brief: as §2
# Rattus norvegicus [16] = test: Percent unchanged tumors in DMBA-Induced Hormone-Dependent Mammary Carcinoma in rats at 18 mg/kg dose; assay type: functional
# Rattus norvegicus [17] = test: Percent change in body weight in DMBA-Induced Hormone-Dependent Mammary Carcinoma rats at 72 mg/kg dose; assay type: functional
# Rattus norvegicus [18] = test: Percent partial remission in DMBA-Induced Hormone-Dependent Mammary Carcinoma in rats at 36 mg/kg dose; assay type: functional
# Rattus norvegicus [19] = test: Percent progression in DMBA-Induced Hormone-Dependent Mammary Carcinoma in rats at 18 mg/kg dose; assay type: functional
# Rattus norvegicus [20] = test: Percent partial remission in DMBA-Induced Hormone-Dependent Mammary Carcinoma in rats at 72 mg/kg dose; assay type: functional
# Rattus norvegicus [21] = test: Percent complete remission in DMBA-Induced Hormone-Dependent Mammary Carcinoma in rats at 72 mg/kg dose; assay type: functional
# Rattus norvegicus [22] = test: Final tumor number in DMBA-Induced Hormone-Dependent Mammary Carcinoma in rats at 36 mg/kg dose; assay type: functional
# Rattus norvegicus [23] = test: Initial tumor number in DMBA-Induced Hormone-Dependent Mammary Carcinoma in rats at 36 mg/kg dose; assay type: functional
# Rattus norvegicus [24] = test: Final tumor number in DMBA-Induced Hormone-Dependent Mammary Carcinoma in rats at 72 mg/kg dose; assay type: functional
# [25] = biological target: T1, Estrogen receptor (Mus musculus); test: Uterotrophic effect in mice at 0.1 ug dose; assay type: functional, tissue-based; set-up: unit not given here; conditions: Uterus; method in brief: as §2
# Rattus norvegicus [26] = test: Percent unchanged tumors in DMBA-Induced Hormone-Dependent Mammary Carcinoma in rats at 72 mg/kg dose; assay type: functional
# Rattus norvegicus [27] = test: Percent complete remission in DMBA-Induced Hormone-Dependent Mammary Carcinoma in rats at 18 mg/kg dose; assay type: functional
# Rattus norvegicus [28] = test: Initial tumor number in DMBA-Induced Hormone-Dependent Mammary Carcinoma in rats at 18 mg/kg dose; assay type: functional
# [29] = biological target: T1, Estrogen receptor (Mus musculus); test: as §7; assay type: functional, tissue-based; set-up: unit not given here; conditions: Uterus; method in brief: as §2; remark: listed apart in the source
# [30] = biological target: T1, Estrogen receptor (Mus musculus); test: (§8) Uterotrophic effect in mice at 1000 ug dose; assay type: functional, tissue-based; set-up: unit not given here; conditions: Uterus; method in brief: as §2
# [31] = biological target: T1, Estrogen receptor (Mus musculus); test: (§9) Uterotrophic effect in mice at 1 ug dose; assay type: functional, tissue-based; conditions: Uterus; method in brief: as §2
# Rattus norvegicus [32] = test: Percent change in total tumor area in DMBA-Induced Hormone-Dependent Mammary Carcinoma rats at 72 mg/kg dose; assay type: functional
# Rattus norvegicus [33] = test: Percent change in total tumor area in DMBA-Induced Hormone-Dependent Mammary Carcinoma rats at 36 mg/kg dose; assay type: functional
# [34] = biological target: T1, Estrogen receptor (Mus musculus); test: Uterotrophic effect in mice at 5 ug dose; assay type: functional, tissue-based; conditions: Uterus; method in brief: as §2
# [35] = biological target: T1, Estrogen receptor (Mus musculus); test: Uterotrophic effect in BD2F mice bearing transplantable hormone dependent MXT at 13.84 mg dose; assay type: functional, tissue-based; conditions: Uterus; method in brief: as §6
# Rattus norvegicus [36] = test: Initial tumor number in DMBA-Induced Hormone-Dependent Mammary Carcinoma in rats at 72 mg/kg dose; assay type: functional
# Rattus norvegicus [37] = test: Percent complete remission in DMBA-Induced Hormone-Dependent Mammary Carcinoma in rats at 36 mg/kg dose; assay type: functional
# Rattus norvegicus [38] = test: Percent partial remission in DMBA-Induced Hormone-Dependent Mammary Carcinoma in rats at 18 mg/kg dose; assay type: functional
# Mus musculus [39] = species: Mus musculus; test: Relative average tumor wet weight in treated compared to untreated mice at 2.76 mg dose; assay type: functional; method in brief: as §5
# [40] = biological target: T1, Estrogen receptor (Mus musculus); test: as §3; assay type: functional, tissue-based; set-up: unit not given here; conditions: Uterus; method in brief: as §2; remark: listed apart in the source
# [41] = biological target: T1, Estrogen receptor (Mus musculus); test: Anti-uterotrophic effect in mice at 500 ug dose; assay type: functional
# Method in brief: (§10)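 Immature female NMRI mice, 20 days old (14.5 ± 1.2 g), randomized into groups of 10. Each received a daily sc injection of compound in 0.1 mL olive oil for 3 days, given together with estrone. Uteri were taken 24 h after the last injection, fixed in Bouin's solution, washed, dried and weighed. The read-out was inhibition of estrone-stimulated uterine growth.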
# [42] = biological target: T1, Estrogen receptor (Mus musculus); test: Uterotrophic effect in BD2F mice bearing transplantable hormone dependent MXT at 13.80 mg dose; assay type: functional, tissue-based; conditions: Uterus; method in brief: as §6
# [43] = biological target: T1, Estrogen receptor (Mus musculus); test: as §1; assay type: functional, tissue-based; conditions: Uterus; method in brief: as §2
# [44] = biological target: T1, Estrogen receptor (Mus musculus); test: Uterotrophic effect in mice at 25 ug dose; assay type: functional, tissue-based; set-up: unit not given here; conditions: Uterus; method in brief: as §2
# Mus musculus [45] = species: Mus musculus; test: Relative average tumor wet weight in treated compared to untreated mice at 13.80 mg dose; assay type: functional; method in brief: as §4
# [46] = biological target: T1, Estrogen receptor (Mus musculus); test: as §9; assay type: functional, tissue-based; set-up: unit not given here; conditions: Uterus; method in brief: as §2
# Mus musculus [47] = species: Mus musculus; test: Relative average tumor wet weight in treated compared to untreated mice at 4 mg dose; assay type: functional; method in brief: as §5
# [48] = biological target: T1, Estrogen receptor (Mus musculus); test: as §8; assay type: functional, tissue-based; conditions: Uterus; method in brief: as §2
# [49] = biological target: T1, Estrogen receptor (Mus musculus); test: Uterotrophic effect in BD2F mice bearing transplantable hormone dependent MXT at 20 mg dose; assay type: functional, tissue-based; conditions: Uterus; method in brief: as §6
# [50] = biological target: T1, Estrogen receptor (Mus musculus); test: Uterotrophic effect in BD2F mice bearing transplantable hormone dependent MXT at 4 mg dose; assay type: functional, tissue-based; conditions: Uterus; method in brief: as §6
# Mus musculus [51] = species: Mus musculus; test: Relative average tumor wet weight in treated compared to untreated mice at 20 mg dose; assay type: functional; method in brief: as §5
# [52] = biological target: T1, Estrogen receptor (Mus musculus); test: Anti-uterotrophic effect in mice at 25 ug dose; assay type: functional; method in brief: as §10
smiles,measurement,setting,value
C[C@H](c1cccc(O)c1)[C@@H](C)c1cccc(O)c1,Change in tumor area %,Rattus norvegicus [1],188%
same,Tumors,Rattus norvegicus [2],25%
same,Effect,[3],12.4
same,Tumors,Rattus norvegicus [4],38%
same,Effect,[5],12.6
same,TC,Mus musculus [6],66.5%
same,TC,Mus musculus [7],106%
same,Effect,[8],29
same,Effect,[9],34.3
same,Effect,[10],86.9
same,No. of tumors,Rattus norvegicus [11],16
same,Tumors,Rattus norvegicus [12],24%
same,Change in weight,Rattus norvegicus [13],2.4%
same,Change in weight,Rattus norvegicus [14],1.6%
same,Effect,[15],11.2 and 9.9 and 10.5
same,Tumors,Rattus norvegicus [16],24%
same,Change in weight,Rattus norvegicus [17],0.9%
same,Tumors,Rattus norvegicus [18],9%
same,Tumors,Rattus norvegicus [19],51%
same,Tumors,Rattus norvegicus [20],25%
same,Tumors,Rattus norvegicus [21],34%
same,No. of tumors,Rattus norvegicus [22],12
same,No. of tumors,Rattus norvegicus [23],22
same,No. of tumors,Rattus norvegicus [24],22
same,Effect,[25],38.5 [middle of 4 runs]
same,Tumors,Rattus norvegicus [26],16%
same,Tumors,Rattus norvegicus [27],14%
same,No. of tumors,Rattus norvegicus [28],21
same,Effect,[29],11.9
same,Effect,[30],13.1
same,Effect,[31],11.7
same,Change in tumor area %,Rattus norvegicus [32],6%
same,Change in tumor area %,Rattus norvegicus [33],105%
same,Effect,[34],36.5
same,Effect,[35],73.5
same,No. of tumors,Rattus norvegicus [36],26
same,Tumors,Rattus norvegicus [37],29%
same,Tumors,Rattus norvegicus [38],11%
C/C(=C(/C)c1cccc(O)c1)c1cccc(O)c1,TC,Mus musculus [39],88%
same,Effect,[40],43.5
same,Effect,[5],13.8
same,Effect,[8],33.1
same,Effect,[10],80.7
same,Effect,[15],12.9
same,inhibition,[41],27.2%
same,Effect,[42],88.4
same,Effect,[43],12.2
same,Effect,[29],13.3
same,Effect,[30],12.8
same,Effect,[44],42.3
same,TC,Mus musculus [45],69.9%
same,Effect,[34],37.2
Oc1cccc(/C(=C(/c2cccc(O)c2)C(F)(F)F)C(F)(F)F)c1,Effect,[3],29
same,Effect,[40],47.8
same,Effect,[5],45.5
same,Effect,[8],52.6
same,Effect,[15],14.8
same,Effect,[25],15.7
same,Effect,[46],25.3
same,TC,Mus musculus [47],25.7%
same,Effect,[48],51.8
same,Effect,[49],82.1
same,Effect,[29],11.1
same,Effect,[50],74.8
same,Effect,[44],47.4
same,TC,Mus musculus [51],11.5%
same,Effect,[34],43
C/C(=C(/C)c1ccc(O)cc1)c1ccc(O)cc1 [DIMETHYLSTILBESTROL],Effect,[3],25.4
same,TC,Mus musculus [39],69.5%
same,Effect,[40],39.8
same,Effect,[5],35.9
same,Effect,[8],48.7
same,Effect,[10],74.7
same,Effect,[15],14.8
same,Effect,[42],70.4
same,inhibition,[52],30.1%
same,Effect,[29],16.7
same,Effect,[30],41.8
same,Effect,[44],32
same,Effect,[31],20.6
same,TC,Mus musculus [45],46.2%
same,Effect,[34],39.2
